Hits are enriched below; roughly 1.8% of the tested compounds scored in any of these assays.
CASP6 VEID inh – blocks human caspase-6 cleavage activity. inhibition, % at 12.5 µM. purified caspase-6, Z-VEID-R110 cleavage fluorescence. 0.53% of 350,000 active. P55212;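 active = mean inhibition across replicates at least about 35%, with every replicate also reaching that limit, limit read from the data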;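 note: 0% = median of neutral control wells and 100% = no fluorescence left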
Target sequence (P55212 24-179 limits assumed): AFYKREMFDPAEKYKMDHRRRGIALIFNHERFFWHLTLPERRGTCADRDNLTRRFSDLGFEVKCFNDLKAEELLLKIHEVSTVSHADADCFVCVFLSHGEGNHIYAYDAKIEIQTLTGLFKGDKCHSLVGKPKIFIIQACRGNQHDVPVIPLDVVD
Target sequence (P55212 194-293 limits assumed): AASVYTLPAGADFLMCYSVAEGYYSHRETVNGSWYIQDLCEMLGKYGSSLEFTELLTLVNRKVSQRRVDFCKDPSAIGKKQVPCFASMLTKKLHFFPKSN
UHRF1 MBD2 ctr – human UHRF1 methylated DNA binding inhibitors; 0.75% of 370,000 active; UHRF1 binding to methylated oligo, TR-FRET; AID 687016; inhibition, % at 4.4 µM; in the data active = inhibition above about 21%;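 note: UHRF1 SRA domain binding a hemimethylated CpG hairpin DNA probe; 0% = median of test compound wells and 100% = reference inhibitor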
LEDGF integ inh – blocks HIV-1 LEDGF/p75-dependent DNA integration; TR-FRET IN-LEDGF/p75 DNA integration, Eu/Cy5; inhibition, % at 3.7 µM; 0.64% of 370,000 active; AID 743269;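 active = inhibition above the screen-wide mean plus 3 SD, cut at about 13% in these data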;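 note: signal is the Cy5 over europium emission ratio at 671 and 618 nm; 0% = plate median of compound wells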
MBD2 DNA inh – blocks human MBD2 binding to methylated DNA; Q9UBB5; TR-FRET, MBD2 binding to methylated oligonucleotide; inhibition, % at 4.4 µM; 0.31% of 370,000 active; in the data active = inhibition above about 13%
Target sequence (Q9UBB5 whole entry, looked up): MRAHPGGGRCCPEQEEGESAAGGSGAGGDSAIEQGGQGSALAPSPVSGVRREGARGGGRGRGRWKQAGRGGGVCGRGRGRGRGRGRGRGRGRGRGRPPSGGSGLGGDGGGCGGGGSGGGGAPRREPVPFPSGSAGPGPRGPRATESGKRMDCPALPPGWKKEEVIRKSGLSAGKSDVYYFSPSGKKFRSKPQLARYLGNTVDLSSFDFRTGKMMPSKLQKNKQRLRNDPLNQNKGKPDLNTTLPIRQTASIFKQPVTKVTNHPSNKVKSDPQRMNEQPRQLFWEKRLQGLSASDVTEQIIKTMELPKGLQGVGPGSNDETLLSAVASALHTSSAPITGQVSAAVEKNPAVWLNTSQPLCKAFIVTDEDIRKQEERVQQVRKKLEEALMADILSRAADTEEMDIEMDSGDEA
NSD2 HMT inh – NSD2 (human) methyltransferase inhibition. O96028. NSD2 peptide methylation, AlphaScreen, 120 min. inhibition, % at 12.5 µM. 0.54% of 310,000 active; in the data active = inhibition above about 50%
TDP2 absorb – blocks human TDP2 phosphodiesterase activity. O95551. recombinant TDP2, T5PNP hydrolysis, p-nitrophenol absorbance 415 nm. inhibition, % at 12.8 µM. 0.34% of 370,000 active;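 active = inhibition above the mean of all tested compounds plus 3 SD, set per campaign, cut at about 25% in these data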;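 note: 0% = DMSO with enzyme and 100% = buffer with substrate but no TDP2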
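Assay system: recombinant human TDP2 / Reagent: T5PNP substrate at 5 mM, a TopII-DNA adduct mimic / Measured by: epi absorbance from released p-nitrophenol / Evaluation: % inhibition relative to enzyme-containing and enzyme-free wells / Control set: enzyme-free and DMSO wells / Replicates: each compound tested once, singlicate / Schedule: enzyme reaction with compound for 2 h at 37 °C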
TDP2 confirm – confirmation of human TDP2 inhibitors; inhibition, % at 12.8 µM; recombinant human TDP2, absorbance read-out; AID 743263; shares compounds with TDP2 absorb; 22% of 1,100 active; in the data active = inhibition above about 25%;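 note: 0% = vehicle with enzyme and 100% = no enzyme buffer only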
* = called active by the depositor; x = not tested or not shown.

SMILES	CASP6 VEID inh	UHRF1 MBD2 ctr	LEDGF integ inh	MBD2 DNA inh	NSD2 HMT inh	TDP2 absorb	TDP2 confirm
CCOC(=O)[C@]12CCC=C1N(Cc1ccc3c(c1)OCO3)C(=O)[C@H](CC(=O)NCCCCc1ccccc1)C2	-0.7	1.4	-7.1	9.4	x	-8.5	x
CCOC(=O)C1=C(C)N[C@@]2(O)c3ccccc3C(=O)[C@@]12O	x	-6.5	1.8	-2.3	5.7	35.5*	29.1*
Cc1nn(C(C)C(=O)NCc2ccco2)c(=O)c2nn(-c3ccccc3)c(C)c12 (stereo not drawn)	-1.2	1.9	-4.4	1.5	1.4	28.2*	5.4
Cc1ccc(NC(=O)CN2C(=O)NC3(CCc4ccccc43)C2=O)cc1S(=O)(=O)N1CCCCC1 (stereo not drawn)	9.3	-2.0	2.6	2.3	22.0	89.8*	-13.4
CCC1CCCCN1C(=O)CNCC1CCCO1 (stereo not drawn)	-6.2	-1.1	-1.1	-2.5	12.7	32.9*	7.1
O=c1[nH]c(Nc2ccccc2)cc2ccccc12	x	1.9	36.5*	-3.9	81.8*	68.9*	66.4*
C=CCN1C=C2C(=O)C(C)(OC(=O)c3cccs3)C(=O)C=C2C=C1CCCC(=O)OC (stereo not drawn)	4.6	-1.8	-1.7	-8.7	x	25.9*	4.5
NC(=S)NN=Cc1nccc2ccccc12	1.8	-18.3	1.4	-8.4	8.2	-5.4	x
CC(C)NC(=O)Nc1ccc2c(c1)C(=O)N([C@H](C)CO)C[C@H](C)[C@H](CN(C)C(=O)c1ccccc1)OCCCC[C@@H](C)O2	-2.1	x	x	x	x	x	x
C[C@H](CO)N1C[C@H](C)[C@@H](CN(C)C(=O)C2CCOCC2)Oc2ncc(C3=CCCCC3)cc2C1=O	-1.8	x	x	x	x	x	x
CCOc1ccccc1NC(=O)c1cc(S(=O)(=O)NCc2ccco2)ccc1F	0.4	1.1	-2.8	3.5	-1.0	25.5*	-10.0
Cc1ccc(C(=O)C(C)OC(=O)C2=COCCO2)cc1C (stereo not drawn)	x	2.6	1.9	8.9	-0.8	-8.6	x
CC1=C(C(=O)OC(C)C)C2(O)C(=O)c3ccccc3C2(O)N1 (stereo not drawn)	x	-6.7	2.6	-8.2	-1.2	44.2*	12.6
COc1ccccc1C(=O)COC(=O)C(CCSC)NC(=O)COc1ccccc1 (stereo not drawn)	1.5	-3.6	-0.2	-5.6	-0.3	25.5*	0.8
O=C(O)C[C@H]1CC[C@@H](NC(=O)CCN2CCCCC2)[C@@H](CO)O1	1.7	x	x	x	x	x	x
Cc1ccc(OCCNC(=O)c2ccc(NC(=O)CC3SC(N4CCCC4)=NC3=O)cc2)cc1 (stereo not drawn)	1.9	-0.5	-4.5	0.1	-0.6	40.2*	-1.4
O=C(COC(=O)c1ccc([N+](=O)[O-])s1)NCc1ccc(F)cc1	x	14.4	7.4	1.7	-0.2	59.4*	23.2
O=C(Nc1ccc2nsnc2c1)N1CCCCC1	x	-3.0	1.7	-6.0	-5.7	5.3	x
CCC(=O)c1c[nH]c(C(=O)NCCc2ccccn2)c1	x	-1.8	1.2	-2.5	5.0	-0.7	x
CC(C)CC(=O)N1CCN(Cc2ccc(C(F)(F)F)cc2)CC1	-3.0	-0.1	-1.4	2.5	-1.2	30.3*	11.5
Cc1ccnc2nc(C(=O)OCC(=O)c3ccc(NC(=O)CC(C)C)cc3)nn12	0.4	2.4	0.5	1.6	0.0	-2.5	x
CO[C@H]1CN(C)C(=O)c2ccc(NC(C)=O)cc2OC[C@H](C)N(C(=O)c2ccc(F)cc2)C[C@H]1C	0.2	x	x	x	x	x	x
C[C@H](O)C#Cc1cnc2c(c1)C(=O)N([C@@H](C)CO)C[C@@H](C)[C@@H](CN(C)C(=O)c1ccccc1F)O2	0.3	x	x	x	x	x	x
Cc1ccccc1NC(=O)c1ccccc1NC(=O)c1cccs1	0.3	-0.9	-0.1	-2.5	-1.6	27.3*	0.5
CC(C)CC(=O)N1CCN(Cc2ccc(Cl)cc2)CC1	-0.4	-1.7	1.4	-2.3	1.9	26.2*	1.2
SMILES	CASP6 VEID inh	UHRF1 MBD2 ctr	LEDGF integ inh	MBD2 DNA inh	NSD2 HMT inh	TDP2 absorb	TDP2 confirm
c1ccc(Nc2cc(Nc3ccccc3)[nH]n2)cc1	x	12.8	3.2	5.9	8.7	74.8*	5.9
COc1ccc(NC2=C(NCCO)C(=O)c3ccccc3C2=O)cc1	87.7*	10.6	7.1	-4.1	x	35.6*	34.1*
Cc1cccc(Nc2nc(N)c([N+](=O)[O-])c(NCc3ccco3)n2)c1	2.5	-2.9	5.0	-10.0	-0.3	-9.4	x
O=C(Nc1c(-c2ccccc2)[nH][nH]c1=O)c1ccccc1	2.5	3.8	8.4	-4.0	x	34.8*	8.8
O=C(Nc1ccc(S(=O)(=O)Nc2ncccn2)cc1)c1ccccc1Br	-0.6	1.8	0.9	1.8	1.8	26.2*	-7.7
S=C(Nc1ccc2nc(-c3ccccn3)c(-c3ccccn3)nc2c1)N1CCOCC1	12.5	9.9	25.8*	-0.7	3.6	30.6*	-0.4
O=C(Nc1c(-c2ccccc2)[nH][nH]c1=O)c1cccc(C(F)(F)F)c1	1.8	1.7	4.0	-0.7	x	26.4*	13.6
Cc1ccccc1C(=O)Nc1cccc(NC(=O)c2cccnc2)c1	4.4	-1.8	-2.7	-3.6	1.6	25.5*	-0.3
Oc1ccc(C2=NNC(c3ccc(O)cc3)=NN2)cc1	-1.0	-2.4	1.0	-7.4	0.1	28.4*	-0.7
NC(=O)NC(=O)Nc1ccccc1Cl	x	4.4	2.8	2.6	-2.3	-14.8	x
Cc1cc(C(F)(F)F)nn1CC(=O)NCc1ccco1	13.4	2.6	4.5	0.4	8.0	31.2*	4.1
CC=Cc1ccc2n(c1=O)C[C@@H]1[C@@H](CO)[C@H](C(=O)NCCC)[C@H]2N1C(=O)C1CCC1 (mixture of isomers)	1.5	x	x	x	x	x	x
N#Cc1nc(COc2ccccc2Cl)oc1N1CCCCCC1	2.6	-1.9	0.5	2.1	x	1.0	x
O=C(Nc1ccc2c(c1)OCCO2)c1cccs1	-1.4	-2.4	-0.1	-3.6	-5.2	-6.2	x
COc1ccc(OC)c(C(c2c(C)[nH][nH]c2=O)c2c(C)[nH][nH]c2=O)c1	5.2	-5.7	0.4	-6.0	0.1	49.5*	7.5
Cc1[nH][nH]c(=O)c1C(c1ccc([N+](=O)[O-])cc1)c1c(C)[nH][nH]c1=O	2.4	9.0	2.8	-4.0	19.0	30.6*	12.0
Cc1[nH]n(-c2ccccc2)c(=O)c1/C=N/N(c1ccccc1)c1ccccc1	-1.8	2.6	5.0	-5.2	27.8	39.5*	-2.8
Cc1nn2c(=O)cc(CSc3ccccc3NC(=O)c3ccccc3)nc2s1	1.0	-2.5	-0.9	1.1	-2.1	26.2*	-5.2
Cc1[nH]n(-c2ccccc2)c(=O)c1/C=N/c1nn[nH]n1	x	-7.6	3.5	-1.8	5.9	26.8*	8.7
O=C(OCC(=O)N1CCCCC1)c1ccc2c(c1)C(=O)N(Cc1ccco1)C2=O	2.9	3.0	-0.7	-0.8	4.9	3.0	x

Assay outcomes deposited in PubChem by several laboratories.
